# From ChEMBL document CHEMBL4715736, “Identification of anticancer agents based on the thieno[2,3-b]pyridine and 1H-pyrazole molecular scaffolds” (2016)
# Tested on: HCC 2998
# Assay: Growth inhibition of human HCC 2998 cells assessed as cell growth at 10 uM incubated for 48 hrs by sulforhodamine B assay relative to control
# Format: functional
# Settings: read-out: Activity
# How it was run: (§1)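 NCI Developmental Therapeutics Program NCI60 panel. Compounds that were active in the 10 µM one-dose screen went on to dose–response testing. Growth at each concentration is expressed relative to untreated control (100%). GI50 (concentration giving 50% of maximal inhibition of proliferation) and TGI (concentration giving total growth inhibition) were derived from the curves.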
row,Compound,growth at 10 µM [%]
1,COc1ccc(-c2ccn(S(=O)(=O)c3ccc(C)cc3)n2)cc1,86.9
2,COc1ccc(S(=O)(=O)n2ccc(-c3ccc(OC(C)C)cc3)n2)cc1,103

# Tested on: SW-620
# Assay: Growth inhibition of human SW-620 cells assessed as cell growth at 10 uM incubated for 48 hrs by sulforhodamine B assay relative to control
# Format: functional
# Settings: read-out: Activity
# How it was run: (§2)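 Run by the NCI Developmental Therapeutics Program as part of its 60-line human tumour panel. Each compound tested at a single 10 µM dose. Growth expressed as % relative to untreated control cells (100%).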
row,Compound,growth at 10 µM [%]
1,COc1ccc(-c2ccn(S(=O)(=O)c3ccc(C)cc3)n2)cc1,90.2
2,COc1ccc(S(=O)(=O)n2ccc(-c3ccc(OC(C)C)cc3)n2)cc1,86.3

# Tested on: 786-0
# Assay: Growth inhibition of human 786-0 cells assessed as cell growth at 10 uM incubated for 48 hrs by sulforhodamine B assay relative to control
# Format: functional
# Settings: read-out: Activity
# How it was run: as §1
row,Compound,growth at 10 µM [%]
1,COc1ccc(-c2ccn(S(=O)(=O)c3ccc(C)cc3)n2)cc1,83
2,COc1ccc(S(=O)(=O)n2ccc(-c3ccc(OC(C)C)cc3)n2)cc1,81.1

# Tested on: SR
# Assay: Growth inhibition of human SR cells assessed as cell growth at 10 uM incubated for 48 hrs by sulforhodamine B assay relative to control
# Format: functional
# Settings: read-out: Activity
# How it was run: as §2
row,Compound,growth at 10 µM [%]
1,COc1ccc(-c2ccn(S(=O)(=O)c3ccc(C)cc3)n2)cc1,79.2
2,COc1ccc(S(=O)(=O)n2ccc(-c3ccc(OC(C)C)cc3)n2)cc1,75.7

# Tested on: OVCAR-8
# Assay: Growth inhibition of human OVCAR-8 cells assessed as cell growth at 10 uM incubated for 48 hrs by sulforhodamine B assay relative to control
# Format: functional
# Settings: read-out: Activity
# How it was run: as §2
row,Compound,growth at 10 µM [%]
1,COc1ccc(-c2ccn(S(=O)(=O)c3ccc(C)cc3)n2)cc1,83.4
2,COc1ccc(S(=O)(=O)n2ccc(-c3ccc(OC(C)C)cc3)n2)cc1,94.6

# Tested on: COLO 205
# Assay: Growth inhibition of human COLO 205 cells assessed as cell growth at 10 uM incubated for 48 hrs by sulforhodamine B assay relative to control
# Format: functional
# Settings: read-out: Activity
# How it was run: as §1
row,Compound,growth at 10 µM [%]
1,COc1ccc(-c2ccn(S(=O)(=O)c3ccc(C)cc3)n2)cc1,112
2,COc1ccc(S(=O)(=O)n2ccc(-c3ccc(OC(C)C)cc3)n2)cc1,111

# Tested on: K562
# Assay: Growth inhibition of human K562 cells assessed as cell growth at 10 uM incubated for 48 hrs by sulforhodamine B assay relative to control
# Format: functional
# Settings: read-out: Activity
# How it was run: (§3)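 Submitted to the NCI Developmental Therapeutics Program for the NCI60 human tumour cell line panel. First screen at a single 10 µM concentration. Read-out is growth relative to untreated control cells set at 100%.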
row,Compound,growth at 10 µM [%]
1,COc1ccc(-c2ccn(S(=O)(=O)c3ccc(C)cc3)n2)cc1,75.4
2,COc1ccc(S(=O)(=O)n2ccc(-c3ccc(OC(C)C)cc3)n2)cc1,53.6

# Tested on: OVCAR-4
# Assay: Growth inhibition of human OVCAR-4 cells assessed as cell growth at 10 uM incubated for 48 hrs by sulforhodamine B assay relative to control
# Format: functional
# Settings: read-out: Activity
# How it was run: as §2
row,Compound,growth at 10 µM [%]
1,COc1ccc(-c2ccn(S(=O)(=O)c3ccc(C)cc3)n2)cc1,62
2,COc1ccc(S(=O)(=O)n2ccc(-c3ccc(OC(C)C)cc3)n2)cc1,67.7

# Tested on: T47D
# Assay: Growth inhibition of human T47D cells assessed as cell growth at 10 uM incubated for 48 hrs by sulforhodamine B assay relative to control
# Format: functional
# Settings: read-out: Activity
# How it was run: as §2
row,Compound,growth at 10 µM [%]
1,COc1ccc(-c2ccn(S(=O)(=O)c3ccc(C)cc3)n2)cc1,48
2,COc1ccc(S(=O)(=O)n2ccc(-c3ccc(OC(C)C)cc3)n2)cc1,72.3

# Tested on: LOX IMVI
# Assay: Growth inhibition of human LOX IMVI cells assessed as cell growth at 10 uM incubated for 48 hrs by sulforhodamine B assay relative to control
# Format: functional
# Settings: read-out: Activity
# How it was run: as §3
row,Compound,growth at 10 µM [%]
1,COc1ccc(-c2ccn(S(=O)(=O)c3ccc(C)cc3)n2)cc1,84.2
2,COc1ccc(S(=O)(=O)n2ccc(-c3ccc(OC(C)C)cc3)n2)cc1,94.1

# Tested on: DU-145
# Assay: Growth inhibition of human DU-145 cells assessed as cell growth at 10 uM incubated for 48 hrs by sulforhodamine B assay relative to control
# Format: functional
# Settings: read-out: Activity
# How it was run: as §1
row,Compound,growth at 10 µM [%]
1,COc1ccc(-c2ccn(S(=O)(=O)c3ccc(C)cc3)n2)cc1,93.7
2,COc1ccc(S(=O)(=O)n2ccc(-c3ccc(OC(C)C)cc3)n2)cc1,94.3

# Tested on: RPMI-8226
# Assay: Growth inhibition of human RPMI-8226 cells assessed as cell growth at 10 uM incubated for 48 hrs by sulforhodamine B assay relative to control
# Format: functional
# Settings: read-out: Activity
# How it was run: as §2
row,Compound,growth at 10 µM [%]
1,COc1ccc(-c2ccn(S(=O)(=O)c3ccc(C)cc3)n2)cc1,69
2,COc1ccc(S(=O)(=O)n2ccc(-c3ccc(OC(C)C)cc3)n2)cc1,70.7

# Tested on: NCI-H23
# Assay: Growth inhibition of human NCI-H23 cells assessed as cell growth at 10 uM incubated for 48 hrs by sulforhodamine B assay relative to control
# Format: functional
# Settings: read-out: Activity
# How it was run: as §3
row,Compound,growth at 10 µM [%]
1,COc1ccc(-c2ccn(S(=O)(=O)c3ccc(C)cc3)n2)cc1,67.9
2,COc1ccc(S(=O)(=O)n2ccc(-c3ccc(OC(C)C)cc3)n2)cc1,83.8

# Tested on: SF-268
# Assay: Growth inhibition of human SF-268 cells assessed as cell growth at 10 uM incubated for 48 hrs by sulforhodamine B assay relative to control
# Format: functional
# Settings: read-out: Activity
# How it was run: as §2
row,Compound,growth at 10 µM [%]
1,COc1ccc(-c2ccn(S(=O)(=O)c3ccc(C)cc3)n2)cc1,95.9
2,COc1ccc(S(=O)(=O)n2ccc(-c3ccc(OC(C)C)cc3)n2)cc1,100

# Tested on: MDA-MB-231
# Assay: Growth inhibition of human MDA-MB-231 cells assessed as cell growth at 10 uM incubated for 48 hrs by sulforhodamine B assay relative to control
# Format: functional
# Settings: read-out: Activity
# How it was run: as §3
row,Compound,growth at 10 µM [%]
1,COc1ccc(-c2ccn(S(=O)(=O)c3ccc(C)cc3)n2)cc1,89.2
2,COc1ccc(S(=O)(=O)n2ccc(-c3ccc(OC(C)C)cc3)n2)cc1,93

# Tested on: MCF7
# Assay: Growth inhibition of human MCF7 cells assessed as cell growth at 10 uM incubated for 48 hrs by sulforhodamine B assay relative to control
# Format: functional
# Settings: read-out: Activity
# How it was run: as §3
row,Compound,growth at 10 µM [%]
1,COc1ccc(-c2ccn(S(=O)(=O)c3ccc(C)cc3)n2)cc1,88.3
2,COc1ccc(S(=O)(=O)n2ccc(-c3ccc(OC(C)C)cc3)n2)cc1,93.8

# Tested on: ACHN
# Assay: Growth inhibition of human ACHN cells assessed as cell growth at 10 uM incubated for 48 hrs by sulforhodamine B assay relative to control
# Format: functional
# Settings: read-out: Activity
# How it was run: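 NCI Developmental Therapeutics Program NCI60 human tumour cell line panel, one-dose primary screen with every compound at 10 µM. Growth is expressed as % of untreated control cells (100%).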
row,Compound,growth at 10 µM [%]
1,COc1ccc(-c2ccn(S(=O)(=O)c3ccc(C)cc3)n2)cc1,91.6
2,COc1ccc(S(=O)(=O)n2ccc(-c3ccc(OC(C)C)cc3)n2)cc1,95.8

# Tested on: CAKI-1
# Assay: Growth inhibition of human CAKI-1 cells assessed as cell growth at 10 uM incubated for 48 hrs by sulforhodamine B assay relative to control
# Format: functional
# Settings: read-out: Activity
# How it was run: as §1
row,Compound,growth at 10 µM [%]
1,COc1ccc(-c2ccn(S(=O)(=O)c3ccc(C)cc3)n2)cc1,69.5
2,COc1ccc(S(=O)(=O)n2ccc(-c3ccc(OC(C)C)cc3)n2)cc1,66

# Tested on: SNB-19
# Assay: Growth inhibition of human SNB-19 cells assessed as cell growth at 10 uM incubated for 48 hrs by sulforhodamine B assay relative to control
# Format: functional
# Settings: read-out: Activity
# How it was run: as §2
row,Compound,growth at 10 µM [%]
1,COc1ccc(-c2ccn(S(=O)(=O)c3ccc(C)cc3)n2)cc1,94.5
2,COc1ccc(S(=O)(=O)n2ccc(-c3ccc(OC(C)C)cc3)n2)cc1,100
